Experimental data: article PMC4643417 (Leukemia & lymphoma, 2015)

Key:
BCL2 = settings: statement in discussion; cited from earlier work
BCLXL = settings: statement in discussion; cited from earlier work
[1] = tested on: patients with previously untreated CLL; design: species or system human; settings: in vivo
[2] = Navitoclax plasma pharmacokinetics; type: in vivo, human; settings: for AUC / Cmax / Tmax: human, plasma, po
[3] = tested on: patients with relapsed/refractory CLL; settings: phase 1 study, single-agent navitoclax; cited from earlier work
[4] = tested on: patients with previously untreated CLL; assay: Phase 2 randomized three-arm trial: investigator-assessed best response; type: in vivo, human
Summary of the method: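 Open-label multicenter trial, randomized 1:1:1 and stratified by Binet stage and del(17p)/del(11q) (interphase FISH on marrow aspirates). Rituximab 375 mg/m2 week 1, then 500 mg/m2 weekly weeks 2–8, alone or with oral navitoclax (100 mg daily lead-in week, then 250 mg daily for 12 weeks). Investigator response by updated iwCLL at week 12, then every 12 weeks. ORR (CR+PR) with 95% CI; PFS by Kaplan–Meier.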

[5] = tested on: patients with CLL, BCL2 protein low or high subgroups; assay: Association of baseline BCL2 protein expression; type: in vivo, human; settings: arm A (n = 24) / arms B + C pooled (n = 31)
Summary of the method: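 Baseline bone marrow aspirates (optional consent), fresh: intracellular BCL2 staining by flow cytometry at a central lab within 72 h of collection, gated on CD19/CD5-positive CLL cells. Low/high subgroups split at median expression. Rituximab 375 mg/m2 week 1, then 500 mg/m2 weekly weeks 2–8, ± oral navitoclax (100 mg/day lead-in, then 250 mg/day). Odds ratios of objective response by logistic regression.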

[6] = in vivo
[7] = ITT population, arm A (n = 40) / arm B (n = 38; navitoclax 12 weeks)
[8] = patients with del(17p), arm A (n = 11) / arm B (n = 12; navitoclax 12 weeks)

## CC1(C)CCC(CN2CCN(c3ccc(C(=O)NS(=O)(=O)c4ccc(NCC5CCOCC5)c([N+](=O)[O-])c4)c(Oc4cnc5[nH]ccc5c4)c3)CC2)=C(c2ccc(Cl)cc2)C1 [ABT-199]
BCL2
  Affinity for BCL2: very high affinity
BCLXL
  BCLXL inhibition: effectively no BCLXL inhibition

## CC1(C)CCC(c2ccc(Cl)cc2)=C(CN2CCN(c3ccc(C(=O)NS(=O)(=O)c4ccc(N[C@H](CCN5CCOCC5)CSc5ccccc5)c(S(=O)(=O)C(F)(F)F)c4)cc3)CC2)C1 [navitoclax]
[1]; human
  Discontinuation of navitoclax due to hyperbilirubinemia: 1 n
  Discontinuation of navitoclax due to neutropenia: 1 n
  Discontinuation of navitoclax due to pain: 1 n
  Discontinuation of navitoclax due to reaction to the infusion of rituximab: 1 n
  Discontinuation of navitoclax due to serum sickness: 1 n
  Discontinuation of navitoclax due to thrombocytopenia: 1 n
  Patients who discontinued navitoclax due to an AE, total: 12 patients
[1]
  Incidence of SAEs compared to patients treated with rituximab alone: not increased
  Reports of bleeding: a single AE of self-limited epistaxis
[2]
  Time of maximum navitoclax concentration (Cmax) after oral administration: approximately 6 h
[2]; 100 mg
  AUC: 10500 ± 4100 ng·h/mL
  Cmax: 2300 ± 900 ng/mL
  Tmax: 6 h
[2]; 250 mg
  AUC: 61200 ± 31200 ng·h/mL
  Cmax: 3700 ± 2000 ng/mL
  Tmax: 6.1 h
[3]
  Overall response rate (ORR): 35%

## rituximab
[4]; [7]
  Best response: Missing: 3 (8) n (%)
  Complete response (CR): 0 (0) n (%)
  Partial response (PR): 14 (35) n (%)
  Progressive disease: 2 (5) n (%)
  Stable disease: 21 (53) n (%)
[4]; arm A / arm B (navitoclax daily for 12 weeks)
  Overall response rate (complete [CR] and partial [PR]), investigator-assessed: 35%
[4]; [8]
  Best response: Missing: 0 (0) n (%)
  Complete response (CR): 0 (0) n (%)
  Partial response (PR): 2 (18) n (%)
  Progressive disease: 1 (9) n (%)
  Stable disease: 8 (73) n (%)
[1]
  Anemia/worsening of anemia: 2 (5) n (%)
  Any AEs: 33 (87) n (%)
  Any SAEs: 5 (13) n (%)
  Asthenia: 0 (0) n (%)
  Chills: 0 (0) n (%)
  Diarrhea: 0 (0) n (%)
  GI and abdominal pain: 0 (0) n (%)
  Grade 5 AEs: 3%
  Hyperbilirubinemia: 0 (0) n (%)
  Leukopenia: 1 (3) n (%)
  Liver enzyme increase: 0 (0) n (%)
  Neutropenia: 3 (8) n (%)
  Patients who withdrew from study due to AEs: 0 [0%] n [%]
  Respiratory tract infection: 3 (8) n (%)
  Thrombocytopenia: 0 (0) n (%)
  Vascular hypertensive disorders (hypertension): 0 (0) n (%)
[5]
  Best response PR: 6 (43%) n (%)
  Best response SD or PD: 8 (57%) n (%)
[6]
  Effect of navitoclax on the PK of rituximab: does not affect the PK of rituximab
  Week 8 rituximab concentration, post-infusion: 576 ± 264 (n = 33) μg/mL
  Week 8 rituximab concentration, pre-infusion: 296 ± 175 (n = 33) μg/mL
